# Reference: paper PMC6263940 (Nature chemical biology, 2018)
# Columns and labels:
# LCMV clone 13 = details: mouse, in vivo, ip, 30 mg/kg
# [1] = system: serine hydrolases in THP-1 cells; experiment: ABPP-SILAC; assay type: cell-based, human; details: 1 μM, 4 h, THP-1 cells
# ABHD12 [2] = target: T1, ABHD12 (Homo sapiens, UniProt Q8N2K0); experiment: ABPP-SILAC; assay type: cell-based; details: 1 μM, 4 h, THP-1 cells
# T1 sequence (Q8N2K0 1-398): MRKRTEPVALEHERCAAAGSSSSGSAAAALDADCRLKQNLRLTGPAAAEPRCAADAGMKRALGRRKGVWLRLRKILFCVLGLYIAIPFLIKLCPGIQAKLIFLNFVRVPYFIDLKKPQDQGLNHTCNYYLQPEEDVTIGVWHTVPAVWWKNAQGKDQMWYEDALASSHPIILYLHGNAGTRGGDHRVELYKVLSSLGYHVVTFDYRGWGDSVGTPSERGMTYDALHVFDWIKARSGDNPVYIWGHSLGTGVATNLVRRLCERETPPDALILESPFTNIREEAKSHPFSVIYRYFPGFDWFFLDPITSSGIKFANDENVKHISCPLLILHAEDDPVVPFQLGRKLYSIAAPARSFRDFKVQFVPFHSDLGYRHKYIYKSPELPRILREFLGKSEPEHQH
# Summary of the method: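 Heavy- or light-labelled THP-1 cells (30 million) differentiated with PMA (150 ng/mL final) for 24 h, washed, then kept a further 24 h in fresh SILAC medium. Light cells treated with test compound and heavy cells with DMSO, 4 h at 37 °C. Sonicated whole-cell proteomes (2 mg/mL) labelled separately with FP-biotin 1 μM, 30 min, room temperature, then combined for quantitative MS.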
# ABHD12 [3] = target: T2, ABHD12 (Mus musculus, UniProt Q99LR1); experiment: Competitive gel-based ABPP with JJH350 probe in mouse brain membrane proteome; assay type: biochemical; details: for activity against ABHD12 (in words): gel-based competitive ABPP, mouse brain membrane proteome
# T2 sequence (Q99LR1 1-398): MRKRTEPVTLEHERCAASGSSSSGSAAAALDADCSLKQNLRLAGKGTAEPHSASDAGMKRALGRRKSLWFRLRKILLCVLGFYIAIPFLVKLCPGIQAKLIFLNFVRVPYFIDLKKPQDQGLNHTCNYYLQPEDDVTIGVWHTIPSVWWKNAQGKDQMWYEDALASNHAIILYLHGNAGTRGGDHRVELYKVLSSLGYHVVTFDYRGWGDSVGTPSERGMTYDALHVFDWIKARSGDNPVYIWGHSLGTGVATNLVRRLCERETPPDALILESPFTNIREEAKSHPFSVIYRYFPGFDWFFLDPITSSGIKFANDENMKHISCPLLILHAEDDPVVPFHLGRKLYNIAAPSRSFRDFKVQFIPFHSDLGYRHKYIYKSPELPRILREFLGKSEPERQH
# THP-1 cells = experiment: Targeted LC-MS of; assay type: cell-based, human; details: DO264 0.001-1 μM, (S)-DO271 1 μM, 4 h
# Summary of the method: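 THP-1 cells (6 million in 10 mL) incubated with test compound or DMSO for 4 h at 37 °C, 5% CO₂. Cells washed twice with ice-cold DPBS and stored at −80 °C, then analysed by targeted LC-MS metabolomics for lyso-PS and PS species.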
# mice = experiment: Two-week daily dosing, overt signs of toxicity; assay type: in vivo, mouse; details: adult mice, 30 mg/kg daily, p.o., two weeks
# ABHD12 [4] = target: T1, ABHD12; experiment: In situ treatment of THP-1 cells, competitive gel-based ABPP with JJH350 probe; assay type: cell-based; details: 1 μM, 4 h in situ
# Summary of the method: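 Whole THP-1 cells exposed to test compound or DMSO for 4 h at 37 °C, 5% CO₂, then washed twice with ice-cold DPBS. Proteome (1 mg/mL) labelled with JJH350 (2 μM final, 45 min, 37 °C), clicked by CuAAC and resolved on gel. ABHD12 band intensity is expressed relative to the control-treated sample, set to 100%.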
# ABHD12 [5] = target: T2, ABHD12; experiment: Ex vivo gel-based competitive ABPP; assay type: in vivo; details: mice, 60 mg/kg, 4 h
# [6] = Measurement of drug concentration in brain and blood of mice; assay type: in vivo, mouse; details: 4 h, at 60 mg/kg (i.p.) approximated exposures observed with DO264
# Summary of the method: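 Tissues harvested 4 h after dosing. Brain homogenised in 4 volumes of water per weight; cardiac-puncture blood quenched 1:4 in acetonitrile. Samples diluted 1000–2000-fold in 50% ACN and spiked into blank C57BL/6J brain homogenate or blood, alongside serially diluted calibration standards. After vortexing and centrifugation (4 °C, 15 min), supernatant diluted 5-fold in water and quantified by LC/MS/MS.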
# ABHD12 [7] = target: T2, ABHD12; experiment: Lyso-PS hydrolysis assay with membrane lysates of ABHD12-transfected cells; assay type: biochemical
# Summary of the method: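 Membrane lysate of ABHD12-transfected cells in DPBS incubated with 17:1 lyso-PS (100 μM final) for 20 min at 37 °C. Quenched in 2:1 CHCl₃/MeOH with 15:0 FFA internal standard. Activity is the LC-MS 17:1 FFA/15:0 FFA peak-area ratio minus mock-transfected membrane activity. IC50 fitted as log(inhibitor) vs normalized response.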
# ABHD12 [8] = target: T2, ABHD12; experiment: Competitive ABPP with FP-Rh probe, lysates of ABHD12-transfected cells; assay type: biochemical; details: hit compound tested at 10 μM
# Summary of the method: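 Mouse ABHD12 expressed in HEK293F cells by PEI transfection (48 h, 37 °C, 5% CO₂). Membranes prepared by hypotonic lysis, sonication, 100,000 × g pelleting and a high-salt wash, then resuspended in DPBS. Lysate (1 mg/mL) pre-exposed to hit compound, then labelled with FP-Rh (1 μM final, 45 min, 37 °C). Gel band intensity is read relative to control (100%).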
# ABHD12 [9] = target: T2, ABHD12; experiment: Covalent labelling of mouse brain ABHD12 visualized by CuAAC with Rh-N3; assay type: biochemical; details: 45 min, 37 °C
structure (smiles),measurement,setting,value
"FC(F)(F)Oc1ccc(Oc2ccnc(N3CCC[C@H](NC(=S)Nc4cccnc4)C3)c2Cl)c(Cl)c1 [(S)-DO271, (S)-N-3-pyridyl-N’-(1-[3-chloro-4-{2-chloro-4-(trifluoromethoxy)phenoxy}pyridine-2-yl]piperidin-3-yl)thiourea]",fraction of treated ABHD12(−/−) mice that died prior to sacrifice at day 10,LCMV clone 13,30-40%
same,effect on activity of other serine hydrolases,[1],did not affect
same,effect on ABHD12 activity (in words),ABHD12 [2],did not affect
same,activity against ABHD12 (in words),ABHD12 [3],inactive
same,lyso-PS content of THP-1 cells,THP-1 cells,did not alter
same,"overt signs of toxicity, such as weight loss or behavioral distress",mice,neither compound produced overt signs of toxicity
same,ABHD12 activity in THP-1 cells by competitive gel-based ABPP (in words),ABHD12 [4],unaffected
same,"brain ABHD12 activity, ex vivo analysis with JJH350 probe",ABHD12 [5],did not block
same,exposure compared with DO264 (in words),[6],lower exposure
"Cc1cnc(N2CCN(NC(=S)Nc3cccnc3)CC2)c(Cl)c1 [DO127, N-3-pyridyl-N’-[1-{3-chloro-5-(methyl)pyridin-2-yl}piperazine-4-yl]thiourea]",activity against ABHD12 (in words),ABHD12 [3],no activity
"FC(F)(F)c1cnc(N2CCC(NC(=S)Nc3cccnc3)CC2)c(Cl)c1 [DO130, N-3-pyridyl-N’-[1-{3-chloro-5-(trifluoromethyl)pyridin-2-yl}piperidin-4-yl]thiourea]",IC50,ABHD12 [7],1.3 µM
same,activity in LC/MS-based lyso-PS hydrolysis secondary assay,ABHD12 [7]; hit compound tested at 10 μM,showed activity
same,activity in competitive ABPP secondary assay (FP-Rh probe),ABHD12 [8],showed activity
"C#Cc1ccc(Oc2ccnc(N3CCC(NC(=S)Nc4cccnc4)CC3)c2Cl)c(Cl)c1 [DO274, N-3-pyridyl-N’-(1-[3-chloro-4-{2-chloro-4-(ethynyl)phenoxy}pyridine-2-yl]piperidin-4-yl)thiourea]",ABHD12 inhibitory activity (in words),ABHD12 [7],potent ABHD12 inhibitory activity
same,covalent modification of ABHD12,ABHD12 [9],did not show evidence of covalent modification
"CN(C(=S)Nc1cccnc1)C1CCN(c2nccc(Oc3ccc(OC(F)(F)F)cc3Cl)c2Cl)CC1 [DO276, N-3-pyridyl-N’-methyl-N’-(1-[3-chloro-4-{2-chloro-4-(trifluoromethoxy)phenoxy}pyridine-2-yl]piperidin-4-yl)thiourea]",IC50,ABHD12 [3],1.1 µM
"O=C(Nc1cccnc1)NC1CCN(c2nccc(Oc3ccc(OC(F)(F)F)cc3Cl)c2Cl)CC1 [DO277, N-3-pyridyl-N’-(1-[3-chloro-4-{2-chloro-4-(trifluoromethoxy)phenoxy}pyridine-2-yl]piperidin-4-yl)urea]",IC50,ABHD12 [3],0.17 µM
